# NOD2-RIPK2 inh: NOD2-RIPK2 binding disruptors in cells, primary screen, fluorescence, CHO cells, BLA complementation | inhibition, % at 4.98 µM | hit rate 0.38% among 360,000 | CCF4 ratio | Receptor-interacting serine/threonine-protein kinase 2 (Homo sapiens), O43353; in the data active means inhibition above about 21%;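 further: 0% = vehicle only and 100% = reference blocker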
# TLR9-MyD88 inh: inhibitors of TLR9-MyD88 association in cells, primary screen, cell-based, CHO, BLA complementation, fluorescence; Toll-like receptor 9 (Homo sapiens) + Myeloid differentiation primary response protein …; CCF4 FRET ratio; inhibition, % at 4.98 µM; hit rate 0.21% among 340,000; AID 504734, 2011;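 active means inhibition above the mean over all tested compounds plus 3 SD, cut at about 21% in these data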;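 further: 0% = DMSO only wells and 100% = clavulanate BLA inhibitor control wells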
# Target sequence (Q99836 whole entry, looked up): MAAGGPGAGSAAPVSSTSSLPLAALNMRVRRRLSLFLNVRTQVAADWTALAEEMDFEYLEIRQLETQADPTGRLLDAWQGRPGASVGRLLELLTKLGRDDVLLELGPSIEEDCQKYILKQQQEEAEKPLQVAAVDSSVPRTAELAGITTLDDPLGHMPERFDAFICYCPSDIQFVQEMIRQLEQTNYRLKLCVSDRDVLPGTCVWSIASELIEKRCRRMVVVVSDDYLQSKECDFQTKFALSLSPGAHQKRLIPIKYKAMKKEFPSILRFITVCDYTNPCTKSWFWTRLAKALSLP
# Target sequence (Q9NR96 whole entry, looked up): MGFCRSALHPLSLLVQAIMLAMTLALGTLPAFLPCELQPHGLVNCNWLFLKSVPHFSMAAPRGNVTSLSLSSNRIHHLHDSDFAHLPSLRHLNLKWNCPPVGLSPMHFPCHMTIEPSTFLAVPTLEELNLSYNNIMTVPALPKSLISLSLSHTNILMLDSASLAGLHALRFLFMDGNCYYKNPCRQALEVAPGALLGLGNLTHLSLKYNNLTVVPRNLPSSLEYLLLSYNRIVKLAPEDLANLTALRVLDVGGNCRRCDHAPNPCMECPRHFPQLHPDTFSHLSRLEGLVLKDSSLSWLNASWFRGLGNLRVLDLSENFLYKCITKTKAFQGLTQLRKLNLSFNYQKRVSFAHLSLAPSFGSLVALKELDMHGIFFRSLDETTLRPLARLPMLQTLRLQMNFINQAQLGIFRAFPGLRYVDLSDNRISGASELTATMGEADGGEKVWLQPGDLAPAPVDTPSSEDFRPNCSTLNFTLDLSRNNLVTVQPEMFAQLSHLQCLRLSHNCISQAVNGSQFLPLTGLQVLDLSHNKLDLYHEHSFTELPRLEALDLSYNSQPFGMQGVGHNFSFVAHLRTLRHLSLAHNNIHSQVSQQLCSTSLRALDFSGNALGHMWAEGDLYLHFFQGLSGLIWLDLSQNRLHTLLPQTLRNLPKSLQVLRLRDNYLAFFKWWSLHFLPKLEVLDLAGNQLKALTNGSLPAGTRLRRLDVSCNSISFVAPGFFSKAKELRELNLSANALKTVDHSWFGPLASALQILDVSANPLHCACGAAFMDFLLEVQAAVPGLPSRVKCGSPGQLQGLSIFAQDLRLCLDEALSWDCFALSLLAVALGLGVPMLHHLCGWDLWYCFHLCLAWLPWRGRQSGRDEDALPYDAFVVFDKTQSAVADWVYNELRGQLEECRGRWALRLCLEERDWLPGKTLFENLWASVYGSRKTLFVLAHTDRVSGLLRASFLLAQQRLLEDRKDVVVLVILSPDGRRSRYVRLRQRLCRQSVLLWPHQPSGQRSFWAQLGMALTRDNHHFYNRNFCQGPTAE
# Hep lipid drop: inhibitors of hepatocyte lipid droplet formation, primary screen, imaging, high-throughput imaging, BODIPY stain; AML12 mouse hepatocytes, oleate lipid droplets; inhibition, % at 6.5 µM; hit rate 0.4% among 240,000;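 active means lipid droplet intensity inhibited by at least 50%, with more than 500 cells counted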
#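 Test system: AML12 mouse liver cells; schedule: overnight exposure; technique: high-content imaging of BODIPY-stained droplets and DAPI nuclei; read-out: % inhibition of corrected integrated BODIPY droplet signal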
# SR-BI HDL uptake: inhibitors of SR-BI mediated HDL lipid uptake, primary screen, ldlA[mSR-BI] cells, fluorescence, single point | ldlA[mSR-BI] CHO cells, DiI-HDL uptake fluorescence, 3 h | inhibition, % at 12.5 µM | hit rate 0.96% among 320,000;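 active means mean replicate inhibition of at least 70% and a set share of replicates each scoring 70 or more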;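 further: 0% = median of neutral control wells and 100% = median of positive control wells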
# SR-BI uptake up: activators of SR-BI mediated DiI-HDL uptake, primary screen, ldlA[mSR-BI] CHO cells, DiI fluorescence; hit rate 0.096% among 320,000; 3 h; 100 = double the neutral-control signal; AID 504775, 2011; activation, % at 12.5 µM;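 active means mean replicate activation of at least 60% and every replicate at or above 60%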;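 further: 0% = median plate neutral-control signal and 100% = twice that signal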
#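 Material: SR-BI-overexpressing, LDLR-lacking CHO cells | Dosing: Single compound concentration, delivered by pin transfer | Probe or stimulus: Labelled HDL, 10 µg/mL | Signal: Bottom-read cell fluorescence after medium removal, ex 550/em 595 nm | Schedule: 3 h, 37 °C | Evaluation: HDL uptake via cellular fluorescence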
# TLR4-MyD88 BLA: inhibitors of TLR4-MyD88 association in cells, primary screen, cell-based, HeLa CL3-4, BLA complementation, FRET ratio. Toll-like receptor 4 (Homo sapiens) + Myeloid differentiation primary response protein …. HeLa CL3-4 TLR4/MyD88 BLA complementation. inhibition, % at 8.4 µM. hit rate 0.18% among 200,000. AID 861, 2007; in the data active means inhibition above about 25%;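 further: 0% = vehicle and 100% = reference inhibitor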
# TLR4-MyD88 conf: TLR4-MyD88 association inhibitors, retest, confirmation, cell-based, HeLa CL3-4, BLA complementation, FRET ratio; hit rate 50% among 350; shares compounds with TLR4-MyD88 BLA; inhibition, % at 8.4 µM; AID 941, 2007; CCF4 FRET ratio;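 active means mean inhibition across three repeat runs above about 25% carried over from the earlier screen, limit read from the data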;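 further: plate controls were DMSO only for no effect and clavulanic acid blocking BLA at full dose for full effect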
# BLA inh HeLa: counter-screen for TLR4-MyD88 inhibitors: beta-lactamase reporter inhibitors | shares compounds with TLR4-MyD88 BLA | HeLa BLA reporter, CCF4 FRET ratio | inhibition, % at 8.4 µM | hit rate 63% among 350;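 active means mean inhibition over three repeats above about 26% taken from the earlier screen, limit read from the data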;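 further: HeLa cells stably expressing beta-lactamase reporter as counterscreen for TLR4-MyD88 inhibitors; 0% = DMSO and 100% = clavulanic acid full inhibition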
# An asterisk follows results filed as active; x = not tested or not shown. Sampled rows, rich in hits. Any-hit rate of the full collection: about 1.6%.
SMILES,NOD2-RIPK2 inh,TLR9-MyD88 inh,Hep lipid drop,SR-BI HDL uptake,SR-BI uptake up,TLR4-MyD88 BLA,TLR4-MyD88 conf,BLA inh HeLa
Cc1nn(-c2cc(N3CCCC3)ccc2[N+](=O)[O-])c(=O)c2ccccc12,-0.7,-4.4,5.8,6.2,-6.2,2.0,x,x
Cc1cccc(COc2ccccc2C(=O)N(C)CC(=O)Nc2cccc(F)c2)c1,-5.4,-13.9,x,36.6,-36.6,x,x,x
CCN1C(=O)[C@H]2[C@@H](c3ccc(C)cc3)N[C@]3(CCCN(Cc4ccc(F)cc4)C3=O)[C@H]2C1=O,9.7,3.8,x,x,x,x,x,x
COc1ccccc1CNC(=O)CCN1C(=O)c2ccccc2C1=O,-0.2,4.8,-14.3,18.2,-18.2,x,x,x
CC(C(=O)Nc1ccccc1Br)N1c2cccc3cccc(c23)S1(=O)=O (stereo unspecified),0.9,-8.7,-27.6,-32.9,x,x,x,x
CC(C)Cc1ccc(CN2C(C)C(=O)N(Cc3cn(Cc4ccco4)nn3)CCS2(=O)=O)cc1 (stereo unspecified),-4.1,x,x,x,x,x,x,x
CCCCOC(=O)CSc1nnc(-c2cc(OC)c(OC)c(OC)c2)o1,-2.1,-1.4,x,-8.4,8.4,25.9*,17.1,-7.7
N#Cc1sc2nc(-c3cccs3)cc(-c3ccccc3)c2c1N,7.8,6.1,x,84.0*,-84.0,46.0*,47.5*,81.5*
COC(=O)c1ccc(-n2c(C)cc(C(=O)CCl)c2C)cc1,3.2,-1.8,10.5,13.3,-13.3,25.5*,19.6,-6.5
CCOC(=O)c1c2ccc(OCC(=O)N/N=C/c3ccc(C)cc3)cc2n2ccccc12,16.9,8.4,x,19.7,-19.7,37.5*,47.9*,17.3
COc1ccc(CCC(=O)Nc2nc3c(s2)CN(C)CC3)cc1OC,-4.8,-21.5,x,0.1,-0.1,7.4,x,x
Cc1c(N2C(=O)/C(=C\C3CC=CCC3)SC2=S)c(=O)n(-c2ccccc2)n1C (stereo unspecified),1.1,3.4,10.6,-9.7,9.7,25.2*,9.3,-16.3
COc1cc(C(=O)NC2CCCCC2)ccc1OCc1ccc(Cl)cc1Cl,-3.4,-8.7,-6.4,76.3*,-76.3,-2.1,x,x
N#Cc1c(NC(=O)Cn2c(=O)oc3ccccc32)oc(-c2ccccc2)c1-c1ccccc1,1.0,-7.1,-1.0,10.1,-10.1,-3.6,x,x
Fc1cccc(-c2nnn3c2nc(Cl)c2ccccc23)c1,-11.2,1.6,-4.1,-5.9,5.9,34.6*,57.9*,40.8*
CN(C)c1ccc(/C=C/C(O)=C2/C(=O)N(C)C3(C)CC2c2ccccc2O3)cc1 (stereo unspecified),x,x,-20.2,x,x,48.6*,35.2*,68.4*
CCOC(=O)c1ccc(S(=O)(=O)NNc2ccc(C(F)(F)F)cn2)cc1,1.2,-22.1,x,-9.4,9.4,x,x,x
N#C/C(=C/c1ccc(N2CCOCC2)o1)c1ccc(Br)cc1,25.2*,6.3,x,43.1,-43.1,16.3,x,x
CC(=O)C1=C(C)NC(SCC(=O)c2ccc(-c3ccccc3)cc2)=C(C#N)C1c1cccnc1 (stereo unspecified),x,x,x,x,x,30.6*,19.5,35.5*
Fc1ccc(-c2cc3nc(-c4ccccc4)cc(N4CCOCC4)n3n2)cc1,-0.2,3.1,-3.3,73.0*,-73.0,11.9,x,x
COc1ccc(C(=O)c2sc(Nc3ccccc3)c(C(=O)Nc3ccc(OC)c(OC)c3)c2N)cc1,-14.6,0.6,-37.1,x,x,-8.3,x,x

# Bioassay records from PubChem.
